According to ChEMBL document CHEMBL4513216, “Probing the Open Global Health Chemical Diversity Library for Multistage-Active Starting Points for Next-Generation Antimalarials” (ACS Infect Dis, 2020):

Assay: Toxicity liver stage against HepG2, at 10uM
Assay type: cell-based
Parameters: test concentration 10 uM, cell line HepG2-A16-CD81EGFP
Details: human, HepG2-A16-CD81EGFP cells; read-out: INHIBITION
Summary of the method: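 Uninfected HepG2-A16-CD81EGFP cells, 3 × 10^3 per well, 1536-well, plated on prespotted compound at 10 μM final, parasite-free screening media added to match infected plates; puromycin 10 μM positive, DMSO 0.5% negative; run in parallel with 48 h PbLuc assay at 37 °C, 5% CO2; viability by CellTiter-Glo luminescence, normalized to controls.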

Row | SMILES | cytotoxicity at 10 µM [%]
1 | COc1ncc(C(=O)NCc2ccc(Br)cc2)cn1 | 48.6
2 | CC(=O)Nc1ccc2c(c1)C1(CCOCC1)C(=O)N2c1ccsc1 | 5.56
3 | CC(C)CN1CCC2(Cc3ccccc3NC2=O)C1 (stereo not given) | 6.86
4 | O=C1CC(c2cccs2)Cc2[nH]c(=O)c(C(=O)NC3CCCC3)cc21 (stereo not given) | 80.5
5 | Cc1cc(-c2cnc(N3CCC(O)CC3)nc2C(C)C)on1 | 66.4
6 | NC(=O)CN1CCCC(c2cncc(Nc3ncccn3)n2)C1 (stereo not given) | -2.61
7 | CCS(=O)(=O)N1CCC(C(=O)NC(Cc2ccsc2)c2nccs2)CC1 (stereo not given) | -2.72
8 | C[C@]1(O)CN(CCO)CC[C@@H]1Oc1cccc(F)c1 | -6
9 | Cc1ncsc1-c1nnc(C2CCN(Cc3ccccc3F)CC2)o1 | -10.2
10 | CC(=O)NC[C@]1(O)CCN(C(=O)c2ccc3c(c2)OCO3)C[C@H]1O | -9.91
11 | Cn1nc(C2CCNCC2)c2c(C(=O)NC3CC3)cc(C3CC3)nc21 | 16.2
12 | Cc1ccc(N2CCC(Nc3ccc4nnc(C)n4n3)CC2)nc1 | 8.56
13 | CN1CCN(C(=O)c2cn(-c3ccc(C(F)(F)F)cn3)nn2)CC1 | -63
14 | Cc1ccc(OCC(=O)Nc2ccc(S(C)(=O)=O)cc2)cc1C | -2.4
15 | c1cnnc(N2CCCC(NCc3nc(-c4ccsc4)no3)C2)c1 (stereo not given) | 7.79
16 | Cc1cccc(C(=O)N2CCCN(CCCSCC#N)CC2)c1 | -150
17 | COC(=O)c1ccc(CNC(=O)Nc2ccc(=O)n(C)c2)cc1 | -6.8
18 | c1cnc2nc(N3CCCC3c3nnc4n3CCCCC4)ccc2n1 (stereo not given) | 4.21
19 | OC1CCN(c2ccc(CNc3nc4ccccc4s3)cc2F)CC1 | 1.71
20 | NC(=O)C1=NC2=NS(=O)(=O)c3ccccc3N2N1Cc1ccc(Cl)cc1 | 1.75
21 | CC(=O)N(CCc1ccccc1)CC(=O)NC(C)(C)C#N | 8.06
22 | CN(Cc1ccc(Cl)s1)C(=O)Nc1ccc(N(C)C)nc1 | -1.73
23 | CCN(C(=O)CCOC)C(c1ccc(Cl)cc1)c1ccccn1 (stereo not given) | 1.88
24 | CNS(=O)(=O)CCCN(C)Cc1cc(C)ccc1OC | -61
25 | COc1cc(F)c(NCc2nc3ccccc3n2C)cc1OC | 26.5
26 | CC(C)(C)c1nc(CN(Cc2cccs2)C2CCS(=O)(=O)C2)cs1 (stereo not given) | 16
27 | CN1CCN(Cc2cnc3n2CCN(C(=O)c2ccoc2)C3)CC1 | -80.7

Row | SMILES | cytotoxicity at 10 µM [%]
28 | COCC1CN(C(=O)CC2Cc3ccccc3C2)Cc2c1cnn2C (stereo not given) | -75.4
29 | CC(=O)N1CCC2(CCCN(Cc3ccc(Cl)c(C(F)(F)F)c3)C2)C1 (stereo not given) | 3.22
30 | CC(CN1CCCCCC1)NCc1cc(-c2ccco2)on1 (stereo not given) | 1.56
31 | Cc1ncc2c(c1-c1noc(-c3cscn3)n1)CCNC2 | -3.37
32 | COc1cc(Cc2nc3c([nH]2)CC(C)(C)CNC3=O)cc(OC)c1 | -6.27
33 | Cn1ncc(N2CCC(CNC3Cc4ccccc4C3)C2)cc1=O (stereo not given) | -6
34 | O=C(CSCC1CC1)N1CCCN(c2ccc(F)cc2)CC1 | -4.43
35 | COCCC1(C(=O)O)CCCN(C(=O)c2cc(Cl)ccc2F)C1 (stereo not given) | -2.79
36 | O=C(NCc1nnc2n1CCCC2)c1ccc(C2CCCO2)s1 (stereo not given) | 15.7
37 | COCC(=O)N1C[C@H]2CNC[C@@]2(C(=O)NCc2cc(C)n[nH]2)C1 | 8.29
38 | N[C@@H]1c2ccccc2C2(CCN(c3cc(C(F)(F)F)ccn3)CC2)[C@H]1O | 0.106
39 | Cc1ccc2nc(C)c(C)c(C(=O)N[C@H]3COC[C@@H]3N3CCCC3)c2c1 | -45.8
40 | CCc1nn(C)c(Cl)c1CN1C[C@@H](NC(=O)N(C)C)[C@H](C(C)C)C1 | 11.4
41 | COc1cccc(NC(=O)NCC2CCCN(C3CCOCC3)C2)c1 (stereo not given) | -2.48
42 | O=C(NCCC1CCCCO1)c1cc(COc2cncc(Cl)c2)on1 (stereo not given) | -1.73
43 | Cc1ccccc1N1CCCN(C(=O)CCc2cccnc2)CC1 | -9.2
44 | C[C@@H]1CN(Cc2nc(C(N)=O)no2)CC[C@@]1(O)C1CCOCC1 | -38.5
45 | COc1nc2c(cc1C(=O)N1CCCOC(Cn3cccn3)C1)CCC2 (stereo not given) | -52.1
46 | O=C(NCCC1COc2ccccc2O1)c1ccc(N2CC(O)C2)nc1 (stereo not given) | 72.1
47 | Cc1cc(N(C)Cc2ncc[nH]2)nc(-c2ccccc2)n1 | 1.68
48 | Cc1ccc(C(=O)N(C)CCCc2cnn(C)c2)cc1N1CCNC1=O | -4.39
49 | CCC[C@H]1CN(Cc2cc(C)no2)C[C@@H]1NC(=O)C1(COC)CCC1 | 3.06
50 | CCc1ccccc1OCCN(C)C(=O)CN1CCCC1 | -50.4
51 | COCc1cc(NCCCSc2nnc(C)s2)ncn1 | 11.6
52 | CCCc1nc(C)cc(N2CCNC(C(=O)NCc3cccnc3)C2)n1 (stereo not given) | -7
53 | Cc1nc(N(C)C2CCCCC2)ncc1C(C)NC(=O)c1cscn1 (stereo not given) | -134
54 | CCC(=O)N1CCc2nc3cc(OC)c(OC)cc3c(=O)n2CC1 | 2.65

Row | SMILES | cytotoxicity at 10 µM [%]
55 | COc1ccc(C2=CCN(C(=O)C3CCS(=O)(=O)C3)CC2)cc1 (stereo not given) | -7.45
56 | COc1ccc(-c2nc(CN3CCN(CCO)CC3)co2)cc1 | -0.0868
57 | O=C(c1cnccn1)N1CCN(Cc2csc(-c3ccccc3)n2)CC1 | -3.32
58 | Cn1ccc(C(=O)N2CCN(c3cc(C#N)ccn3)CC2)cc1=O | -14.2
59 | Cc1cnn(C2CCCN(C(=O)c3cc(C4CC4)on3)C2)c1 (stereo not given) | -11.4
60 | Cc1noc(C2CCN(C(=O)c3ccc(NC4CC4)nc3)CC2)n1 | -7.1
61 | Cn1cc(CCNC(=O)NCc2nnc3n2CCC3)cn1 | -6.08
62 | CCCc1nc(CN2CCOC(CNc3cccnn3)C2)cs1 (stereo not given) | -6.71
63 | CN(C(=O)c1cccc2[nH]ncc12)C1CCN(c2ccccn2)CC1 | 7.31
64 | Cc1ccc(CN2CCc3c(COCC4CC4)nn(C)c3C2)s1 | 6.35
65 | c1cnc(N2CCC3(COCc4cnc(-c5cccnc5)nc43)C2)nc1 (stereo not given) | 2.57
66 | CS(=O)(=O)N1CCC2(CCN(C(=O)c3cccnc3)CC2)C1 | 3.59
67 | COCCNC(=O)[C@H]1C[C@@H]2CCN(CCc3ccccc3)C[C@H]2O1 | -70.3
68 | CCOCC1CN(C2CCCC2)Cc2cnn(CC3CCOCC3)c21 (stereo not given) | -9.13
69 | N#Cc1cccc(CN2CCn3cc(Cn4cccn4)nc3C2)c1 | -0.501
70 | c1ccc(CO[C@@H]2CN(Cc3nccs3)[C@@H]3COC[C@@H]32)nc1 | -104
71 | COCC(=O)NCc1cc(=O)n2c(n1)CN(C)CCC2 | -103
72 | O=C([C@H]1C[C@H]2OCC[C@H]2N(Cc2ccccc2F)C1)N1CCCCO1 | -72.2
73 | Cc1cccc(CN2CCOC3(CCCN(CC(=O)N(C)C)C3)C2)n1 (stereo not given) | -106
74 | Cc1ccc(CNCc2ccc(N3CCC(CO)CC3)nc2)c(C)c1 | 1.37
75 | c1cncc(N2CCOCC3(CCCN(Cc4cccs4)C3)C2)c1 (stereo not given) | 14.8
76 | Cc1nccc(NCc2cncc3c2CCN(S(C)(=O)=O)C3)n1 | -99.4
77 | CC(C)N1CCO[C@@H]2CN(C(=O)Cc3cccs3)CC[C@@H]2C1 | -120
78 | CC(C)OCc1ncn2c1CN(Cc1ccoc1)CCC2 | -75.7
79 | O=C(Nc1ccccc1)[C@H]1C[C@H]2CN(Cc3cccnc3)C[C@@H]1O2 | -80
80 | CC1(C)[C@@H]2CC=C(CN3CCCn4nc(CCC(=O)O)cc4C3)[C@H]1C2 | -40.2
